Experimental data: ChEMBL document CHEMBL1123080, “Synthesis and antiviral activity of the carbocyclic analogues of (E)-5-(2-halovinyl)-2'-deoxyuridines and (E)-5-(2-halovinyl)-2'-deoxycytidines” (1985)
Converted amounts (≈) assume the structure as drawn.

tested on: Vaccinia virus; test: Minimum inhibitory concentration (MIC) required to reduce vaccinia virus induced cytopathogenicity in primary rabbit kidney cell cultures; type: functional; settings: Orthopoxvirus vaccinia
Method in brief: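 Primary rabbit kidney cell cultures were infected with virus and treated with compound. The MIC is the concentration that reduces virus-induced cytopathogenicity by 50%. Cytotoxicity was scored as microscopically visible alteration of normal cell morphology, with 400 μg/mL the highest concentration tested.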

| Compound | MIC50 [µg/mL] |
| --- | --- |
| O=c1[nH]c(=O)n(C2CC(O)C(CO)C2)cc1/C=C/I (configuration not stated) | 300 (≈ 793 µM) |
| Nc1nc(=O)n(C2CC(O)C(CO)C2)cc1/C=C/Br (configuration not stated) | > 200 |
| O=c1[nH]c(=O)n([C@H]2C[C@H](O)[C@@H](CO)O2)cc1/C=C/I | 7 (≈ 18.4 µM) |
| O=c1[nH]c(=O)n([C@@H]2C[C@H](CO)[C@@H](O)C2)cc1I | 20 (≈ 56.8 µM) |
| NC1NC(=O)N([C@H]2C[C@H](O)[C@@H](CO)O2)C=C1/C=C/Br (some centres not stated) | 200 (≈ 598 µM) |
| O=c1[nH]c(=O)n([C@H]2C[C@@H](CO)[C@H](O)C2)cc1/C=C/Br | 300 (≈ 906 µM) |
| O=c1[nH]c(=O)n([C@H]2C[C@H](O)[C@@H](CO)O2)cc1I [IDOXURIDINE] | 0.2 (≈ 0.565 µM) |
